Screening results (PubChem)
OX1R antag-1: OX1R (HCRTR1) antagonists, primary screen, fluorescence, CHO/OX1R cells, Fluo-8 calcium, orexin A; Orexin/Hypocretin receptor type 1 (Homo sapiens), O43613; Fluo-8 calcium fluorescence; inhibition, % at 5 µM; 0.43% of 330,000 active;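 active means inhibition above its plate's threshold, mean inhibition of all tested compounds on the plate plus 3 SD, cut at about 37% in these data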;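 further: 0% = orexin A challenge wells and 100% = SB-334867-A antagonist wells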
Target sequence (O43613 whole entry, looked up): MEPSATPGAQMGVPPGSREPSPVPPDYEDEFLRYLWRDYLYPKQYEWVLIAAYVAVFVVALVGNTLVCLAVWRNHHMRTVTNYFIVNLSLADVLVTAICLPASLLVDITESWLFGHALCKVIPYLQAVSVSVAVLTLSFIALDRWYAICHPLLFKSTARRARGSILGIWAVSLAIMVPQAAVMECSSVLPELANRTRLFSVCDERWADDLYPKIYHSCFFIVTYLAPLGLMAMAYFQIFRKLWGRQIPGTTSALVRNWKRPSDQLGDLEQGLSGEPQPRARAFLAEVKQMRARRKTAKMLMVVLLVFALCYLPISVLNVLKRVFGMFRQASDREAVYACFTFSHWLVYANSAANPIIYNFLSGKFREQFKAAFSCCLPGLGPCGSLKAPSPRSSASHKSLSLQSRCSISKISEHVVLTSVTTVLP
OX1R antag-2: antagonists of human orexin 1 receptor (OX1R); inhibition, % at 6.6 µM; OX1R-expressing cells, FRET antagonist read-out; 1.8% of 330,000 active; in the data active means inhibition mostly above about 38%, no sharp cut-off; inactive means mostly below about 40%;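 further: 0% = agonist challenge alone and 100% = reference antagonist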
CHO parental Ca: ATP-evoked calcium signal inhibitors, parental CHO, primary screen, counter-screen for OX1R antagonist project, cell-based, fluorescence, Fluo-8 calcium dye | 0.63% of 330,000 active | parental CHO-K1, ATP-induced calcium, Fluo-8 fluorescence | inhibition, % at 5.6 µM;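 active means inhibition above that plate's mean sample inhibition plus 3 SD, cut at about 26% in these data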;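 further: 0% = ATP-challenged DMSO wells and 100% = DMSO wells without ATP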
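test system = CHO parental line | reagent = ATP stimulus | measured by = intracellular calcium via Fluo-8 no-wash fluorescent dye | control set = ATP and no-ATP DMSO wells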
TAAR1 antag: human TAAR1 antagonists, primary screen, Fluo-8 calcium fluorescence, CHO RD-HGA16 cells. antagonist. Trace amine-associated receptor 1 (Homo sapiens), Q96RJ0. 1.5% of 360,000 active. AID 624466, 2012. inhibition, % at 3 µM;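 active means inhibition above a per-plate cutoff, the mean inhibition of test compounds on that plate plus 3 SD, cut at about 49% in these data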;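 further: 0% = DMSO plus EC80 beta-PEA response and 100% = DMSO alone without agonist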
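Test system: hTAAR1-expressing CHO RD-HGA16 cells, Gα16-coupled; Probe or stimulus: EC80 β-phenethylamine stimulus; Compound dosing: single nominal final test compound concentration of 3 µM; Timing: 140 s kinetic read after compound, 140 s after agonist; Signal: Fluo-8 calcium-sensitive fluorescence; Measure: % inhibition of agonist calcium response; Controls: DMSO and EC80 PEA controls.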
GPR7 antag: GPR7 receptor antagonists, primary screen, cell-based, fluorescence, single concentration. AID 1861, 2009. inhibition, % at 4.4 µM. GPR7-expressing cells, fluorescence antagonist assay. Neuropeptides B/W receptor type 1 (Homo sapiens), P48145. 1.1% of 290,000 active; in the data active means inhibition above about 16%, passing the limit was not always enough;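 further: cells stimulated with the agonist NPW; 0% = agonist with vehicle and 100% = vehicle without agonist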
TAAR1 agonist: human TAAR1 agonists, primary screen, Fluo-8 calcium fluorescence, CHO RD-HGA16 cells | 0.99% of 360,000 active | Trace amine-associated receptor 1 (Homo sapiens), Q96RJ0 | activation, % at 3 µM | vehicle wells 0%, saturating PEA agonist 100%;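 active means activation above the mean activation of all test compounds in the run plus 3 SD, cut at about 38% in these data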
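Assay system – CHO-derived RD-HGA16 cells with stable Gα16 and human TAAR1 · Compound dosing – one-point dosing at 3 µM (nominal) · Incubation – 17-24 h seeding, 75 min 37 °C dye, 30 min RT · Measured by – kinetic Fluo-8 calcium fluorescence · Control set – DMSO vehicle as 0%, PEA at EC100 as 100% · Repeats – single well for each compound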
An asterisk follows results filed as active; / = no result given. A selection: hits, their analogues and other compounds. The true share with any hit is near 4.5%.

SMILES	OX1R antag-1	OX1R antag-2	CHO parental Ca	TAAR1 antag	GPR7 antag	TAAR1 agonist
COC(=O)c1cc2c(c3c4cc(C)ccc4n(S(=O)(=O)c4ccc(C)cc4)c13)C(=O)N(Cc1ccccc1OC)C2	/	/	/	-27	/	-1
COc1ccc(OC)c(C(=O)NC2CCSc3ccccc32)c1 (stereo unspecified)	-21	47*	-24	6	-1	-3
O=[N+]([O-])c1ccc(-c2ccc(/C=N/Nc3nc(NCc4ccccc4)nc(N4CCOCC4)n3)o2)cc1	1	12	12	39	-14	20
O=C(Cn1cnc2ccccc21)N/N=C/C(Br)=C/c1ccccc1	11	7	8	49*	0	15
O=C(O)C(C1CCCCC1)C1(O)CCCC1 (stereo unspecified)	/	/	/	7	/	0
Nc1ccn([C@@H]2O[C@H](C(=O)N3CCN(C(=O)C(F)(F)F)CC3)[C@@H](O)[C@H]2O)c(=O)n1	/	/	/	-19	/	1
CCOc1ccccc1NC(=O)C(OC(=O)c1ccccc1O)c1ccccc1 (stereo unspecified)	-17	10	-21	8	-1	1
COc1ccc(C2(C)NC(=O)N(CC(=O)Nc3cccnc3Cl)C2=O)cc1 (stereo unspecified)	-6	-4	-3	-8	-8	17
Nc1ccc(CC(N)c2csc(Nc3cc(Oc4ccccc4)ncn3)n2)cc1 (stereo unspecified)	/	/	/	9	/	20
O=[N+]([O-])c1c(NCCCO)cc(Sc2nc3ccccc3s2)c2nonc12	54*	45*	51*	/	4	/
CC(C)(C)Cc1c(-c2cccc(Br)c2)nc2ccc(Cl)cn12	/	/	/	-11	/	0
Cn1nc(OC(=O)Nc2ccc(Cl)cc2)cc1C(F)(F)F	9	20	38*	/	-3	/
COc1ccc2ccccc2c1CN1CCN(c2ncc(Cc3ccccc3)cn2)CC1	/	/	/	-70	/	1
Cc1cn2c(N)c(/C=C3\C=Nc4ccccc43)c(=O)nc2s1	-11	45*	-9	-1	9	5
N#CC1=C(N)SC(N)=C(C#N)C1CCc1ccccc1	-3	37	17	37	0	30
COc1n[nH]c2nncnc12	1	121*	-5	-3	-3	0
CCOc1ccc(NC(=O)CN(C)C(=O)c2cccc3ccccc23)cc1OCC	/	/	/	-12	/	2
c1ccc(CNc2nc(NCCc3ccncc3)c3sccc3n2)cc1	/	/	/	106*	/	125*
COCCNc1nnc(SCC(=O)NNC(=O)c2ccc([N+](=O)[O-])cc2)s1	-10	59*	-1	-18	/	2
CS(=O)(=O)c1ccc(Sc2nc3ccccc3[nH]2)c([N+](=O)[O-])c1	-34	44*	-9	9	-9	2
C=CCn1c(SCC(=O)Nc2cccc(S(N)(=O)=O)c2)nc2sc(C)c(C)c2c1=O	2	33*	10	12	/	2
Cc1nn(-c2cccc([N+](=O)[O-])c2)c(N)c1-c1ccccc1	-23	41*	-2	-2	4	1
Cc1cc2cc(C(c3nnnn3Cc3ccccc3)N3CCc4ccccc43)c(=O)[nH]c2cc1C (stereo unspecified)	8	46*	-28	0	-5	6
COc1ccc(C(=O)NNC(=O)CCC(=O)NNC(=O)c2ccc(OC)cc2)cc1	-8	10	-9	-7	-6	2
CCc1nn2c(=O)cc(COC(=O)c3cc(Cl)c(OC)c(OC)c3)nc2s1	-28	4	-13	23	/	1
O=C1c2cccc3cccc(c23)C(=O)N1Cc1ccccn1	/	/	/	4	/	0
